Experimental data from ChEMBL document CHEMBL1152418, “Synthesis, antiviral activity and molecular modeling of oxoquinoline derivatives” (Bioorg Med Chem, 2009).

What was measured:
[1] = system: Human immunodeficiency virus 1; assay: Inhibition of HIV1 viral replication infected in human PBMC cells assessed as viral p24Ag concentration after 7 days postinfection by ELISA relative to untreated control; type: functional
Summary of the method: (§1)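 HIV-1 Ba-L (R5-tropic, subtype B) grown in PHA-activated donor PBMCs. PBMCs stimulated 2–3 days with 5 μg/mL PHA, then kept with 5 U/mL IL-2. Cells plated at 2 × 10⁵/well in triplicate with a range of compound concentrations. After 7 days at 37 °C, 5% CO₂, supernatant p24 measured by capture ELISA. EC₅₀ derived against untreated infected cells.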

[2] = system: Human immunodeficiency virus 1; assay: Inhibition of HIV1 viral replication infected in human PBMC cells assessed as viral p24Ag concentration after 7 days postinfection by ELISA; type: functional, organism-based; details: Human immunodeficiency virus 1, PBMC, 168 h; summary of the method: as §1
[3] = Cytotoxicity against human PBMC by XTT assay; type: cell-based; details: PBMC (peripheral blood mononuclear cells)
Summary of the method: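 PBMCs held in RPMI 1640 with 10% heat-inactivated FBS, penicillin, streptomycin, 2 mM glutamine and 10 mM HEPES. Activated with 5 µg/mL PHA for 2–3 days, then kept with 5 U/mL IL-2. Cells exposed to a range of concentrations. Viability read by XTT, OD 450 nm 2 h after addition. CC50 is the concentration giving 50% viability loss versus untreated controls.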

[4] = Selectivity index, ratio of CC50 for human PBMC cells to EC50 for HIV1; type: toxicity, cell-based; details: read-out: Ratio CC50/EC50
Summary of the method: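 Ratio of PBMC CC50 to anti-HIV-1 EC50. Both were measured in PHA-activated, IL-2-maintained PBMCs. For EC50, cells were infected with Ba-L isolate (R5-tropic, subtype B), plated at 2 × 10⁵ cells/well in triplicate and treated with various concentrations for 7 days at 37 °C, 5% CO2. Supernatant p24 was measured by capture ELISA against untreated infected cells. CC50 came from XTT viability.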

For NNC(=O)c1c[nH]c2ccc(Cl)cc2c1=O, the “inhibition (INH)” value [1] was 29%, the EC50 [2] was 86 µM and the CC50 [3] was 1230 µM. The selectivity ratio [4] was 14.

For CCOC(=O)c1cn(Cc2ccccc2)c2ccc(Cl)cc2c1=O, the “inhibition (INH)” value [1] was 24%, the EC50 [2] was 104 µM and the CC50 [3] was 1840 µM. The selectivity ratio [4] was 18.

For O=C(NCc1ccccc1)c1c[nH]c2ccc(Cl)cc2c1=O, the “inhibition (INH)” value [1] was 47%, the EC50 [2] was 53 µM and the CC50 [3] was 1400 µM. The selectivity ratio [4] was 26.

With O=C(NCc1ccccc1)c1cn(COCCO)c2ccc(Cl)cc2c1=O the “inhibition (INH)” value [1] was 98%, the EC50 [2] was 4.5 µM and the CC50 [3] was 3200 µM. For the same compound, the selectivity ratio [4] was 711.

For O=C(O)c1cn(Cc2ccccc2)c2ccc(Cl)cc2c1=O, the “inhibition (INH)” value [1] was 29%, the EC50 [2] was 86 µM and the CC50 [3] was 1890 µM. The selectivity ratio [4] was 22.

In the case of NNC(=O)c1cn(COCCO)c2ccc(Cl)cc2c1=O, the “inhibition (INH)” value [1] is reported as 99%, the EC50 [2] is reported as 2.5 µM and the CC50 [3] is reported as 2400 µM. The selectivity ratio [4] was 960.

With Cc1cn([C@H]2C[C@H](N=[N+]=[N-])[C@@H](CO)O2)c(=O)[nH]c1=O [ZIDOVUDINE] the “inhibition (INH)” value [1] was 94%, the EC50 [2] was 0.05 µM and the CC50 [3] was 126 µM. It also gave a selectivity ratio [4] of 2520.

For CCOC(=O)c1cn(COCCO)c2ccc(Cl)cc2c1=O, the “inhibition (INH)” value [1] was 45%, the EC50 [2] was 50 µM and the CC50 [3] was 1800 µM. The selectivity ratio [4] was 36.

With CCOC(=O)c1cn(COCCO)c2ccc(F)cc2c1=O the “inhibition (INH)” value [1] was 30%, the EC50 [2] was 83.3 µM and the CC50 [3] was 1500 µM. It also gave a selectivity ratio [4] of 18.

In the case of CCOC(=O)c1c[nH]c2ccc(Cl)cc2c1=O, the “inhibition (INH)” value [1] is reported as 58%, the EC50 [2] is reported as 43 µM and the CC50 [3] is reported as 1660 µM. For the same compound, the selectivity ratio [4] was 39.

For O=C(NCc1ccccc1)c1cn(COCCO)c2ccc(F)cc2c1=O, the “inhibition (INH)” value [1] was 90%, the EC50 [2] was 2.8 µM and the CC50 [3] was 2800 µM. For the same compound, the selectivity ratio [4] was 1000.

In the case of O=C(O)c1cn([C@@H]2O[C@H](CO)[C@@H](O)[C@H]2O)c2ccc(Cl)cc2c1=O, the “inhibition (INH)” value [1] is reported as 99%, the EC50 [2] is reported as 1.5 µM and the CC50 [3] is reported as 1700 µM. The selectivity ratio [4] was 1130.

With NNC(=O)c1cn(COCCO)c2ccc(F)cc2c1=O the “inhibition (INH)” value [1] was 96%, the EC50 [2] was 3.3 µM and the CC50 [3] was 909 µM. It also gave a selectivity ratio [4] of 275.
